Converted amounts (≈) assume the structure as drawn.
Assays:
[1] = Partition coefficient log P by shake flask method; assay type: physicochemical; settings: octanol/water
Outline: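 Shake flask in n-octanol/phosphate buffer pH 7.4. Compound-saturated octanol shaken with an equal volume of buffer for 24 h at 25 °C, then left 30 min to separate. Both phases quantified by UV against calibration plots.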

[2] = Aqueous solubility at pH. 4; assay type: physicochemical
[3] = Chemical stability assessed as half life of hydrolysis at pH 2; assay type: physicochemical; settings: buffer
Outline: (§1)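 Compound dissolved in preheated HCl buffer pH 2 or isotonic phosphate buffer pH 7.4 and held at 37 °C. Pseudo-first-order rate constants taken from semilog plots of concentration versus time.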

[4] = Chemical stability assessed as half life of hydrolysis at pH 7.4; assay type: physicochemical; settings: buffer; outline: as §1
[5] = Stability in presence of 80% human plasma assessed as half life; assay type: ADME, cell-free
Outline: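 Citrated human plasma diluted 4:1 with isotonic phosphate buffer pH 7.4 (80% plasma), preheated, shaken at 37 °C. Compound added from a 1 mg/ml stock; samples at intervals diluted and read at 253 nm for released BPA. Rate constant and t½ taken from the linear part of the log BPA concentration versus time plot.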

[6] = Antioxidant activity in stomach assessed as superoxide dismutase activity measured per mg of protein (RVb = 325.40 +/- 69 U); assay type: functional
[7] = Antioxidant activity in stomach assessed as catalase activity measured per mg of protein (RVb = 28.38 +/- 2.85 U); assay type: functional
[8] = Antioxidant activity in stomach assessed as lipid peroxidation measured per mg of protein (RVb = 4.61 +/- 1.28 nmole); assay type: functional, tissue-based
[9] = Antioxidant activity in stomach assessed as myeloperoxidase activity relative to control; assay type: functional
Outline: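 Stomach homogenate from ulcer-study rats (0.01 M phosphate buffer), spun 10,000 rpm, 10 min, 10 °C. Supernatant mixed with o-phenylenediamine (660 µg/ml) and started with 300 mM H2O2; A492 read every 30 s for 5 min. ΔOD/min expressed as % of control activity.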

Mus musculus = assay: Analgesic activity in mouse assessed as inhibition of acetic acid-induced writhing at 10 mg/kg, po relative to control; assay type: functional
Outline: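 Male LACCA mice (25–35 g), fasted overnight, dosed orally in 0.5% CMC (0.1 ml/10 g) 1 h before 1% acetic acid, 10 ml/kg i.p. Writhes counted over 20 min starting 3 min post-challenge. % inhibition = (1 − Nt/Nc) × 100 versus vehicle controls. Mean ± SE of five experiments.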

Rattus norvegicus [10] = assay: Toxicity in Sprague-Dawley rat assessed as ulcer index at dose molar equivalent to 54 mg/kg, po; assay type: organism-based; set-up: dose 54 mg/kg, route oral; settings: in vivo
Outline: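 Overnight-fasted Sprague-Dawley rats given oral doses equimolar to BPA 54 mg/kg; vehicle controls. Killed 4 h after dosing; stomachs opened along greater curvature, saline-washed and scored: 0 none, 1 punctiform <1 mm, 3 filiform <5 mm, 4 punctiform >1 mm or filiform >5 mm. Mean ± SE of five experiments.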

Rattus norvegicus [11] = assay: Antiinflammatory activity in Sprague-Dawley rat assessed as reduction in carrageenan-induced paw edema at dose molar equivalent to 15 mg/kg, po after 4 hrs (RVb = 78.4+/- 2.53%); set-up: scale not given: the % may be the effect or the level left
Rattus norvegicus [12] = assay: Antiinflammatory activity in Sprague-Dawley rat assessed as reduction in carrageenan-induced paw edema at dose molar equivalent to 15 mg/kg, po after 5 hrs (RVb = 65.2+/- 1.96%); set-up: scale not given: the % may be the effect or the level left
Rattus norvegicus [13] = assay: Antiinflammatory activity in Sprague-Dawley rat assessed as reduction in carrageenan-induced paw edema at dose molar equivalent to 15 mg/kg, po after 2 hrs (RVb = 68.8 +/- 2.06%); set-up: scale not given: the % may be the effect or the level left
Rattus norvegicus [14] = assay: Antiinflammatory activity in Sprague-Dawley rat assessed as reduction in carrageenan-induced paw edema at dose molar equivalent to 15 mg/kg, po after 3 hrs (RVb = 81.1+/- 2.43 %); set-up: scale not given: the % may be the effect or the level left

| logP [1] | solubility [2] | half-life [3] | half-life [4] | half-life [5] | SMILES | Activity [6] | Activity [7] | Activity [8] | Activity [9] | inhibition in vivo at 10 mg/kg (Mus musculus) | UI (Rattus norvegicus [10]) | Activity (Rattus norvegicus [11]) | Activity (Rattus norvegicus [12]) | Activity (Rattus norvegicus [13]) | Activity (Rattus norvegicus [14]) |
| --- | --- | --- | --- | --- | --- | --- | --- | --- | --- | --- | --- | --- | --- | --- | --- |
| 3.95 | 14.5 µg/mL (≈ 26.2 µM) | > 100 h | > 38 h | 0.33 h | COc1cc(OC)c2c(=O)c(OC(=O)Cc3ccc(-c4ccccc4)cc3)c(-c3ccc(OC)c(OC)c3)oc2c1 | 223 U/mg protein | 22.4 U/mg protein | 6.42 nM | 118.93% | 62.4% | 0.45 | 31.6% | 33.1% | 34.2% | 37.5% |
| – | – | – | – | – | O=C(O)Cc1ccc(-c2ccccc2)cc1 [FELBINAC] | 26.2 U/mg protein | 3.52 U/mg protein | 22.6 nM | 238.47% | 68.6% | 6.2 | 25.2% | 29.1% | 26.9% | 26.5% |

From ChEMBL document CHEMBL1165896, “Design, synthesis and evaluation of mutual prodrug of 4-biphenylacetic acid and quercetin tetramethyl ether (BPA-QTME) as gastrosparing NSAID” (Eur J Med Chem, 2010)
